Data as given in ChEMBL document CHEMBL1765020, “Synthesis and structure-affinity relationships of novel dibenzylideneacetone derivatives as probes for β-amyloid plaques” (J Med Chem, 2011).
Blank lines part the entries; values can stand above or below the compound they belong to. Active and inactive are the calls of the source. The rule behind the calls is not given here.

Key:
[1] = biological target: Amyloid-beta precursor protein (Homo sapiens) (UniProt P05067); experiment: Binding affinity to amyloid beta (1 to 42) aggregate in cortex of Alzheimer disease patient brain by autoradiography; details: tested as the 125I-labelled form
Amyloid-beta precursor protein (Homo sapiens), sequence (P05067 whole entry): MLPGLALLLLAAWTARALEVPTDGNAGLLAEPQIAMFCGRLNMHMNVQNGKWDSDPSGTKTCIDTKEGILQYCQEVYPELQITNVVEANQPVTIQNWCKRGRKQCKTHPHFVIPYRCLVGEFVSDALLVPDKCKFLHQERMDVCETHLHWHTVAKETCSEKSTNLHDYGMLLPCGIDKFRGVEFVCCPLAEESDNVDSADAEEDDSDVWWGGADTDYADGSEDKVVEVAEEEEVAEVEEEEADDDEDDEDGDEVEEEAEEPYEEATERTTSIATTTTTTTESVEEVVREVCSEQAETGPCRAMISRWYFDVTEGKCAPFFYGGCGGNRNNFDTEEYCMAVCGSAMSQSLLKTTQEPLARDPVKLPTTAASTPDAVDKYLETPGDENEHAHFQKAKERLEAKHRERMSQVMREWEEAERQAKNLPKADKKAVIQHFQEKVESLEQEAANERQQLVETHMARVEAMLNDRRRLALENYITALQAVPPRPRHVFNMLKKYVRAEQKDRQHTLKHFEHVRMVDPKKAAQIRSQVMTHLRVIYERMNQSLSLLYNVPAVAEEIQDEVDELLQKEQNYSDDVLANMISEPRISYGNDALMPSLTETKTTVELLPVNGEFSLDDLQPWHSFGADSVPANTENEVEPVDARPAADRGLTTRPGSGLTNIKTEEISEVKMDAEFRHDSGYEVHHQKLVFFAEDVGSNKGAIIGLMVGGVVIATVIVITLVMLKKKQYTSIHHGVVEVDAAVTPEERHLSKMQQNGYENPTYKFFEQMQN
Outline: (§1)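 Human postmortem temporal-lobe paraffin sections were used: AD patient and normal control (person). They were deparaffinized (xylene, graded ethanol), held 30 min in PBS 0.2 M pH 7.4, incubated 1 h at room temperature with radiotracer (5 μCi/100 μL), washed 3 min in 40% ethanol, rinsed, dried and exposed to an imaging plate overnight.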

[2] = biological target: Amyloid-beta precursor protein (Homo sapiens) (UniProt P05067); experiment: Binding affinity to amyloid beta (1 to 42) aggregate in white matter of Alzheimer disease patient brain by immunohistochemical staining using amyloid beta antibody BC05; format: tissue-based; details: tested as the 125I-labelled form
Outline: (§2)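 Plaque presence and location in the AD patient temporal-lobe sections were confirmed by immunohistochemistry with monoclonal anti-Aβ1-42 antibody BC05.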

[3] = Displacement of [125I]IMPY from amyloid beta (1 to 42) aggregate after 2 hrs by gamma counting
Outline: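 Competition binding in 1 mL PBS (0.2 M, pH 7.4). Aggregated Aβ1-42 fibrils (60 nM final) with [125I]IMPY and inhibitor at 10^-5 to 10^-10 M, added in ethanol. Nonspecific binding was defined with 1 μM IMPY. Incubated 2 h at 37 °C with shaking, then vacuum-filtered through glass fibre filters and the bound fraction gamma-counted. IC50 was converted to Ki by Cheng-Prusoff; triplicate, mean ± SD.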

[4] = biological target: Amyloid-beta precursor protein (Homo sapiens) (UniProt P05067); experiment: Binding affinity to amyloid beta (1 to 42) aggregate in white matter of Alzheimer disease patient brain by autoradiography; format: tissue-based; details: tested as the 125I-labelled form; outline: as §1
[5] = biological target: Amyloid-beta precursor protein (Homo sapiens) (UniProt P05067); experiment: Binding affinity to amyloid beta (1 to 42) aggregate in cortex of Alzheimer disease patient brain by immunohistochemical staining using amyloid beta antibody BC05; details: tested as the 125I-labelled form; outline: as §2
Bone [6] = experiment: Biodistribution in ddY mouse bone at 10 uCi/100 uL, iv after 30 mins by gamma counting; format: ADME, organism-based, Bone element; details: in vivo, 0.5 h
Outline: (§3)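 Normal female ddY mice (5 weeks, about 20 g; n = 4 per group) received radiotracer iv. Organs were removed and weighed at 2–120 min and counted in a γ-counter. Percent dose per gram of wet tissue was calculated against diluted aliquots of the injected material and reported as mean ± SD.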

Intestine [7] = experiment: Biodistribution in ddY mouse intestine at 10 uCi/100 uL, iv after 2 mins by gamma counting; format: ADME, organism-based; details: in vivo; outline: as §3
Heart [8] = experiment: Biodistribution in ddY mouse heart at 10 uCi/100 uL, iv after 15 mins by gamma counting; format: ADME, organism-based; details: in vivo, 0.25 h; outline: as §3
Blood [9] = experiment: Biodistribution in ddY mouse blood at 10 uCi/100 uL, iv after 30 mins by gamma counting; format: ADME, organism-based; details: in vivo, 0.5 h; outline: as §3
Heart [10] = experiment: Biodistribution in ddY mouse heart at 10 uCi/100 uL, iv after 60 mins by gamma counting; format: ADME, organism-based; details: in vivo, 1 h; outline: as §3
Stomach [11] = experiment: Biodistribution in ddY mouse stomach at 10 uCi/100 uL, iv after 60 mins by gamma counting; format: ADME, organism-based; details: in vivo, 1 h
Stomach [12] = experiment: Biodistribution in ddY mouse stomach at 10 uCi/100 uL, iv after 15 mins by gamma counting; format: ADME, organism-based; details: in vivo, 0.25 h
Stomach [13] = experiment: Biodistribution in ddY mouse stomach at 10 uCi/100 uL, iv after 2 mins by gamma counting; format: ADME, organism-based; details: in vivo
Liver [14] = experiment: Biodistribution in ddY mouse liver at 10 uCi/100 uL, iv after 2 mins by gamma counting; format: ADME, organism-based; details: in vivo
Blood [15] = experiment: Biodistribution in ddY mouse blood at 10 uCi/100 uL, iv after 60 mins by gamma counting; format: ADME, organism-based; details: in vivo, 1 h; outline: as §3
Brain [16] = experiment: Biodistribution in ddY mouse brain at 10 uCi/100 uL, iv after 2 mins by gamma counting; format: ADME, organism-based; details: in vivo; outline: as §3
[17] = Partition coefficient, log D of the compound; format: physicochemical; details: octanol/water
Outline: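 Radiotracer partitioned between n-octanol and PBS: vortexed 3 min at room temperature, centrifuged 5 min at 3000 rpm. Weighed samples of the octanol (100 μL) and buffer (500 μL) layers were counted. log D is the log of the ratio of counts per gram, octanol versus PBS.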

Heart [18] = experiment: Biodistribution in ddY mouse heart at 10 uCi/100 uL, iv after 30 mins by gamma counting; format: ADME, organism-based; details: in vivo, 0.5 h; outline: as §3
Spleen [19] = experiment: Biodistribution in ddY mouse spleen at 10 uCi/100 uL, iv after 60 mins by gamma counting; format: ADME, organism-based; details: in vivo, 1 h
Blood [20] = experiment: Biodistribution in ddY mouse blood at 10 uCi/100 uL, iv after 15 mins by gamma counting; format: ADME, organism-based; details: in vivo, 0.25 h; outline: as §3
Blood [21] = experiment: Biodistribution in ddY mouse blood at 10 uCi/100 uL, iv after 2 mins by gamma counting; format: ADME, organism-based; details: in vivo; outline: as §3
Liver [22] = experiment: Biodistribution in ddY mouse liver at 10 uCi/100 uL, iv after 30 mins by gamma counting; format: ADME, organism-based; details: in vivo, 0.5 h
Lung [23] = experiment: Biodistribution in ddY mouse lung at 10 uCi/100 uL, iv after 60 mins by gamma counting; format: ADME, organism-based; details: in vivo, 1 h
Lung [24] = experiment: Biodistribution in ddY mouse lung at 10 uCi/100 uL, iv after 15 mins by gamma counting; format: ADME, organism-based; details: in vivo, 0.25 h
Lung [25] = experiment: Biodistribution in ddY mouse lung at 10 uCi/100 uL, iv after 2 mins by gamma counting; format: ADME, organism-based; details: in vivo
Brain [26] = experiment: Biodistribution in ddY mouse brain at 10 uCi/100 uL, iv after 60 mins by gamma counting; format: ADME, organism-based; details: in vivo, 1 h; outline: as §3
Brain [27] = experiment: Biodistribution in ddY mouse brain at 10 uCi/100 uL, iv after 15 mins by gamma counting; format: ADME, organism-based; details: in vivo, 0.25 h; outline: as §3
Lung [28] = experiment: Biodistribution in ddY mouse lung at 10 uCi/100 uL, iv after 30 mins by gamma counting; format: ADME, organism-based; details: in vivo, 0.5 h
Kidney [29] = experiment: Biodistribution in ddY mouse kidney at 10 uCi/100 uL, iv after 60 mins by gamma counting; format: ADME, organism-based; details: in vivo, 1 h
Spleen [30] = experiment: Biodistribution in ddY mouse spleen at 10 uCi/100 uL, iv after 30 mins by gamma counting; format: ADME, organism-based; details: in vivo, 0.5 h
Stomach [31] = experiment: Biodistribution in ddY mouse stomach at 10 uCi/100 uL, iv after 30 mins by gamma counting; format: ADME, organism-based; details: in vivo, 0.5 h
Bone [32] = experiment: Biodistribution in ddY mouse bone at 10 uCi/100 uL, iv after 60 mins by gamma counting; format: ADME, organism-based, Bone element; details: in vivo, 1 h; outline: as §3
Intestine [33] = experiment: Biodistribution in ddY mouse intestine at 10 uCi/100 uL, iv after 60 mins by gamma counting; format: ADME, organism-based; details: in vivo, 1 h; outline: as §3
Intestine [34] = experiment: Biodistribution in ddY mouse intestine at 10 uCi/100 uL, iv after 30 mins by gamma counting; format: ADME, organism-based; details: in vivo, 0.5 h; outline: as §3
Kidney [35] = experiment: Biodistribution in ddY mouse kidney at 10 uCi/100 uL, iv after 15 mins by gamma counting; format: ADME, organism-based; details: in vivo, 0.25 h
Bone [36] = experiment: Biodistribution in ddY mouse bone at 10 uCi/100 uL, iv after 2 mins by gamma counting; format: ADME, organism-based, Bone element; details: in vivo; outline: as §3
Kidney [37] = experiment: Biodistribution in ddY mouse kidney at 10 uCi/100 uL, iv after 2 mins by gamma counting; format: ADME, organism-based; details: in vivo
Liver [38] = experiment: Biodistribution in ddY mouse liver at 10 uCi/100 uL, iv after 60 mins by gamma counting; format: ADME, organism-based; details: in vivo, 1 h
Spleen [39] = experiment: Biodistribution in ddY mouse spleen at 10 uCi/100 uL, iv after 2 mins by gamma counting; format: ADME, organism-based; details: in vivo
Brain [40] = experiment: Ratio of drug uptake in ddY mouse brain at 10 uCi/100 uL, iv after 2 mins to drug uptake in ddY mouse brain at 10 uCi/100 uL, iv after 60 mins; format: ADME, organism-based; details: in vivo
Outline: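 Normal female ddY mice (5 weeks, about 20 g) received the radiotracer iv, with groups of 4 per time point. At 2 and 60 min, brain and other organs were excised and weighed and counted in a γ-counter. %ID/g wet tissue was taken against diluted injectate aliquots. The ratio is brain %ID/g at 2 min divided by brain %ID/g at 60 min.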

Brain [41] = experiment: Biodistribution in ddY mouse brain at 10 uCi/100 uL, iv after 30 mins by gamma counting; format: ADME, organism-based; details: in vivo, 0.5 h; outline: as §3
Heart [42] = experiment: Biodistribution in ddY mouse heart at 10 uCi/100 uL, iv after 2 mins by gamma counting; format: ADME, organism-based; details: in vivo; outline: as §3
Liver [43] = experiment: Biodistribution in ddY mouse liver at 10 uCi/100 uL, iv after 15 mins by gamma counting; format: ADME, organism-based; details: in vivo, 0.25 h
Kidney [44] = experiment: Biodistribution in ddY mouse kidney at 10 uCi/100 uL, iv after 30 mins by gamma counting; format: ADME, organism-based; details: in vivo, 0.5 h
Intestine [45] = experiment: Biodistribution in ddY mouse intestine at 10 uCi/100 uL, iv after 15 mins by gamma counting; format: ADME, organism-based; details: in vivo, 0.25 h; outline: as §3
Bone [46] = experiment: Biodistribution in ddY mouse bone at 10 uCi/100 uL, iv after 15 mins by gamma counting; format: ADME, organism-based, Bone element; details: in vivo, 0.25 h; outline: as §3
Spleen [47] = experiment: Biodistribution in ddY mouse spleen at 10 uCi/100 uL, iv after 15 mins by gamma counting; format: ADME, organism-based; details: in vivo, 0.25 h

- Activity [1]: Active
- Activity [2]: Active
- Ki [3]: 900 pM
- Activity [4]: Active
- Activity [5]: Active
SMILES: CN(C)c1ccc(/C=C/C(=O)/C=C/c2ccc(I)cc2)cc1

- Drug uptake (Bone [6]): 2.94 % ID/g
- Drug uptake (Intestine [7]): 6.58 % ID/g
- Drug uptake (Heart [8]): 7.64 % ID/g
- Drug uptake (Blood [9]): 4.68 % ID/g
- Drug uptake (Heart [10]): 5.14 % ID/g
- Drug uptake (Stomach [11]): 1.28 % ID/organ
- Drug uptake (Stomach [12]): 2.61 % ID/organ
- Drug uptake (Stomach [13]): 3.26 % ID/organ
- Drug uptake (Liver [14]): 24.15 % ID/g
- Drug uptake (Blood [15]): 3.59 % ID/g
- Drug uptake (Brain [16]): 5.15 % ID/g
- logD [17]: 3.08
- Drug uptake (Heart [18]): 5.44 % ID/g
- Drug uptake (Spleen [19]): 5.35 % ID/g
- Drug uptake (Blood [20]): 7.99 % ID/g
- Drug uptake (Blood [21]): 7.44 % ID/g
- Drug uptake (Liver [22]): 19.24 % ID/g
- Drug uptake (Lung [23]): 5.44 % ID/g
- Drug uptake (Lung [24]): 11.77 % ID/g
- Drug uptake (Lung [25]): 12.19 % ID/g
- Drug uptake (Brain [26]): 1.27 % ID/g
- Drug uptake (Brain [27]): 1.89 % ID/g
- Drug uptake (Lung [28]): 7.43 % ID/g
- Drug uptake (Kidney [29]): 9.43 % ID/g
- Drug uptake (Spleen [30]): 5.44 % ID/g
- Drug uptake (Stomach [31]): 1.93 % ID/organ
- Drug uptake (Bone [32]): 2.54 % ID/g
- Drug uptake (Intestine [33]): 26.26 % ID/g
- Drug uptake (Intestine [34]): 24.34 % ID/g
- Drug uptake (Kidney [35]): 14.15 % ID/g
- Drug uptake (Bone [36]): 2.97 % ID/g
- Drug uptake (Kidney [37]): 16.48 % ID/g
- Drug uptake (Liver [38]): 14.07 % ID/g
- Drug uptake (Spleen [39]): 5.39 % ID/g
- Ratio (Brain [40]): 4.06
- Drug uptake (Brain [41]): 1.35 % ID/g
- Drug uptake (Heart [42]): 10.55 % ID/g
- Drug uptake (Liver [43]): 30.09 % ID/g
- Drug uptake (Kidney [44]): 11.51 % ID/g
- Drug uptake (Intestine [45]): 12.82 % ID/g
- Drug uptake (Bone [46]): 2.93 % ID/g
- Drug uptake (Spleen [47]): 6.62 % ID/g
SMILES: CNc1ccc(/C=C/C(=O)/C=C/c2ccc(OCCOCCOCC[18F])cc2)cc1
